Measurements reported in ChEMBL document CHEMBL1131116, “Design and synthesis of new potent C2-symmetric HIV-1 protease inhibitors. Use of L-mannaric acid as a peptidomimetic scaffold” (J Med Chem, 1998).
Converted amounts (≈) assume the structure as drawn.

Tests used:
MT4 = assay: In vitro anti-HIV activity in MT-4 cells by using an HIV cytopathic assay; type: functional; settings: Homo sapiens, read-out: ED50 (the source's name)
In short: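 HIV cytopathic assay in MT-4 cells, with cell protection quantified by the vital dye XTT. ED50 (µg/mL), the 50% inhibitory concentration, was calculated from the percent cytoprotection for each compound.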

[1] = molecular target: T1, Human immunodeficiency virus type 1 protease (Human immunodeficiency virus 1, UniProt Q72874); assay: Inhibitory activity against purified HIV-1 protease expressed in Escherichia coli in sensitive fluorometric assay
[2] = molecular target: T1, Human immunodeficiency virus type 1 protease; assay: inhibitory activity against purified HIV-1 protease in a standardized spectrophotometric assay expressed in E. coli; ni=no inhibition
In short: (§1)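 Recombinant HIV-1 protease, cloned and heterologously expressed in E. coli, then purified. Inhibition was measured in a standardized spectrophotometric protease assay and reported as IC50 values.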

[3] = molecular target: T1, Human immunodeficiency virus type 1 protease; assay: inhibitory activity against purified HIV-1 protease in a standardized spectrophotometric assay expressed in Escherichia coli
[4] = molecular target: T1, Human immunodeficiency virus type 1 protease; assay: inhibitory activity against purified HIV-1 protease in a standardized spectrophotometric assay expressed in E. coli; ni= no inhibition; in short: as §1
[5] = molecular target: T1, Human immunodeficiency virus type 1 protease; assay: inhibitory activity against purified HIV-1 protease in a standardized spectrophotometric assay expressed in E. inhibition; in short: as §1
[6] = molecular target: T1, Human immunodeficiency virus type 1 protease; assay: Inhibitory activity against purified HIV-1 protease in a standardized spectrophotometric assay expressed in E. uM; in short: as §1
[7] = molecular target: T1, Human immunodeficiency virus type 1 protease; assay: inhibitory activity against purified HIV-1 protease in a standardized spectrophotometric assay expressed in E. coli; ni = no inhibition; in short: as §1

| SMILES | Ki [1] [nM] | IC50 [2] | other results |
| --- | --- | --- | --- |
| CNC(=O)[C@@H](NC(=O)[C@H](OCc1ccccc1)[C@H](O)[C@@H](O)[C@@H](OCc1ccccc1)C(=O)N[C@H](C(=O)NC)C(C)C)C(C)C | 0.4 |  | EC50 (MT4): 0.9 µg/mL (≈ 1.46 µM) |
| O=C(NCc1ccccn1)[C@H](OCc1ccccc1)[C@H](O)[C@@H](O)[C@@H](OCc1ccccc1)C(=O)NCc1ccccn1 |  | Not Active |  |
| CNC(=O)[C@@H](NC(=O)[C@H](OCc1ccccc1)[C@H](O)[C@@H](O)[C@@H](OCc1ccccc1)C(=O)N[C@H](C(=O)NC)c1ccccc1)c1ccccc1 |  | Not Active |  |
| O=C(NCCO)[C@H](OCc1ccccc1)[C@H](O)[C@@H](O)[C@@H](OCc1ccccc1)C(=O)NCCO |  | Not Active |  |
| COC(=O)[C@@H](NC(=O)[C@H](OCc1ccccc1)[C@H](O)[C@@H](O)[C@@H](OCc1ccccc1)C(=O)N[C@H](C(=O)OC)C(C)C)C(C)C |  |  | IC50 [3]: 5000 nM |
| O=C(NCc1cncs1)[C@H](OCc1ccccc1)[C@H](O)[C@@H](O)[C@@H](OCc1ccccc1)C(=O)NCc1cncs1 | 7100 |  |  |
| CNC(=O)[C@H](Cc1ccccc1)NC(=O)[C@H](OCc1ccccc1)[C@H](O)[C@@H](O)[C@@H](OCc1ccccc1)C(=O)N[C@@H](Cc1ccccc1)C(=O)NC | 140 | Not Active |  |
| O=C(NCc1c(F)cccc1Cl)[C@H](OCc1ccccc1)[C@H](O)[C@@H](O)[C@@H](OCc1ccccc1)C(=O)NCc1c(F)cccc1Cl | 2000 |  |  |
| COC(=O)[C@H](Cc1ccccc1)NC(=O)[C@H](OCc1ccccc1)[C@H](O)[C@@H](O)[C@@H](OCc1ccccc1)C(=O)N[C@@H](Cc1ccccc1)C(=O)OC |  |  | IC50 [4]: Not Active |
| O=C(NCc1cccnc1)[C@H](OCc1ccccc1)[C@H](O)[C@@H](O)[C@@H](OCc1ccccc1)C(=O)NCc1cccnc1 |  | Not Active |  |
| CC(C)[C@@H](CO)NC(=O)[C@H](OCc1ccccc1)[C@H](O)[C@@H](O)[C@@H](OCc1ccccc1)C(=O)N[C@H](CO)C(C)C |  |  | IC50 [5]: Not Active |
| Cc1c(O)cccc1NC(=O)[C@H](OCc1ccccc1)[C@H](O)[C@@H](O)[C@@H](OCc1ccccc1)C(=O)Nc1cccc(O)c1C |  |  | IC50 [6]: Not Active |
| CNC(=O)[C@H](CCSC)NC(=O)[C@H](OCc1ccccc1)[C@H](O)[C@@H](O)[C@@H](OCc1ccccc1)C(=O)N[C@@H](CCSC)C(=O)NC | 660 |  |  |
| COC(=O)[C@H](CC(C)C)NC(=O)[C@H](OCc1ccccc1)[C@H](O)[C@@H](O)[C@@H](OCc1ccccc1)C(=O)N[C@@H](CC(C)C)C(=O)OC |  | Not Active |  |
| CNC(=O)[C@H](Cc1ccc(O)cc1)NC(=O)[C@H](OCc1ccccc1)[C@H](O)[C@@H](O)[C@@H](OCc1ccccc1)C(=O)N[C@@H](Cc1ccc(O)cc1)C(=O)NC | 5000 |  | IC50 [4]: Not Active |
| CNC(=O)C(NC(=O)[C@H](OCc1ccccc1)[C@H](O)[C@@H](O)[C@@H](OCc1ccccc1)C(=O)NC(C(=O)NC)c1cccc(F)c1)c1cccc(F)c1 (stereo partly drawn) | 81 | Not Active |  |
| O=C(NCc1ccncc1)[C@H](OCc1ccccc1)[C@H](O)[C@@H](O)[C@@H](OCc1ccccc1)C(=O)NCc1ccncc1 |  | Not Active |  |
| CNC(=O)C(NC(=O)[C@H](OCc1ccccc1)[C@H](O)[C@@H](O)[C@@H](OCc1ccccc1)C(=O)NC(C(=O)NC)[C@@H](C)O)[C@H](C)O (stereo partly drawn) | 500 | Not Active |  |
| Cc1cc(O)ccc1NC(=O)[C@H](OCc1ccccc1)[C@H](O)[C@@H](O)[C@@H](OCc1ccccc1)C(=O)Nc1ccc(O)cc1C |  |  | IC50 [6]: Not Active |
| CC(C)[C@H](NC(=O)[C@H](OCc1ccccc1)[C@H](O)[C@@H](O)[C@@H](OCc1ccccc1)C(=O)N[C@H](C(=O)OCc1ccccc1)C(C)C)C(=O)OCc1ccccc1 |  |  | IC50 [7]: Not Active |
| Cc1ccc(NC(=O)[C@H](OCc2ccccc2)[C@H](O)[C@@H](O)[C@@H](OCc2ccccc2)C(=O)Nc2ccc(C)cc2O)c(O)c1 |  |  | IC50 [6]: Not Active |
| CC[C@@H](C)C(NC(=O)[C@H](OCc1ccccc1)[C@H](O)[C@@H](O)[C@@H](OCc1ccccc1)C(=O)NC(C(=O)NC)[C@@H](C)CC)C(=O)NC (stereo partly drawn) | 0.9 |  | EC50 (MT4): 1 µg/mL (≈ 1.56 µM) |
| O=C(N[C@@H]1c2ccccc2C[C@@H]1O)[C@H](OCc1ccccc1)[C@H](O)[C@@H](O)[C@@H](OCc1ccccc1)C(=O)N[C@H]1c2ccccc2C[C@H]1O | 0.2 |  | EC50 (MT4): 0.06 µg/mL (≈ 0.0919 µM) |
| O=C(NC1c2ccccc2CC1O)[C@H](OCc1ccccc1)[C@H](O)[C@@H](O)[C@@H](OCc1ccccc1)C(=O)N[C@H]1c2ccccc2C[C@H]1O (single isomer, unassigned) |  | Not Active |  |
| CC(C)(C)NC(=O)[C@@H]1CN(Cc2cccnc2)CCN1C[C@@H](O)C[C@@H](Cc1ccccc1)C(=O)N[C@H]1c2ccccc2C[C@H]1O.O [INDINAVIR] |  |  | EC50 (MT4): 0.04 µg/mL |
| CC(C)c1nc(CN(C)C(=O)N[C@H](C(=O)N[C@@H](Cc2ccccc2)C[C@H](O)[C@H](Cc2ccccc2)NC(=O)OCc2cncs2)C(C)C)cs1 [RITONAVIR] |  |  | EC50 (MT4): 0.05 µg/mL (≈ 0.0694 µM) |
